13 compounds from ChEMBL document CHEMBL1671813, “Discovery of potent competitive antagonists and positive modulators of the P2X2 receptor” (J Med Chem, 2011) can be followed below.

Structures are written as SMILES.

For assay [1], the target named is T1, P2X purinoceptor 2 (Rattus norvegicus, UniProt P49653).
T1 sequence (P49653 whole entry): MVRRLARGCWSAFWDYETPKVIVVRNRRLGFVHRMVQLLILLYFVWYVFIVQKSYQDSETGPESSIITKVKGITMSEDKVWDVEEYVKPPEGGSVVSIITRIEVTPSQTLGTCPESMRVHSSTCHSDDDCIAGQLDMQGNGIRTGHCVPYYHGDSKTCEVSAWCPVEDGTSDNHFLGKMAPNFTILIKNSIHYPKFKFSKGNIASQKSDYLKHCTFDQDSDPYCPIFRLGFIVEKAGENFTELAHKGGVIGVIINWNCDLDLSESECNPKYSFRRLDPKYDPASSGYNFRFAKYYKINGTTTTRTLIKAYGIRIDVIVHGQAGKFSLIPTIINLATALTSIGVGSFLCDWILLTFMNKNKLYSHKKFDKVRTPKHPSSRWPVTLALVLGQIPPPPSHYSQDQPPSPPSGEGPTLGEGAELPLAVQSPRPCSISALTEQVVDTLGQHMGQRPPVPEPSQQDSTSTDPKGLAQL
The assay can be described thus: Antagonist activity against rat P2X2 receptor expressed in Xenopus laevis oocyte assessed as inhibition of ATP-induced inward current by two-electrode voltage-clamp electrophysiology.

Assay [2] concerns the target T1, P2X purinoceptor 2. The assay can be described thus: Antagonist activity against rat P2X2 receptor expressed in Xenopus laevis oocyte assessed as inhibition of […] inward current by two-electrode voltage-clamp electrophysiology. The assay is classed as functional. An outline of the steps:
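Rat P2X2 or P2X4 cRNA was injected into collagenase-defolliculated Xenopus oocytes, which were kept at 19°C in ORi. Two-electrode voltage clamp was run 2-3 days later with perfusion in calcium-free Mg-ORi. 10 μM ATP was applied until steady-state current, then coapplied with incrementally larger test concentrations, with ATP-alone washout between. Inhibition was taken from the stationary current ratio, and IC50 from a Hill fit to pooled data.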

For assay [3], the target named is P2Y purinoceptor 4 (Homo sapiens, UniProt P51582). As to the kind of experiment: Antagonist activity against human P2Y4 receptor expressed in 1321N1 astrocytoma cells by calcium mobilization assay. The assay is classed as functional, cell-based. An outline of the steps:
(§1)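 Astrocytoma cell lines stably transfected with human P2Y2, human P2Y4 or rat P2Y6 receptor. Inhibition of receptor-mediated intracellular calcium mobilization was measured.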

In assay [4] the target is P2Y purinoceptor 6 (Rattus norvegicus) (UniProt Q63371). The assay can be described thus: Antagonist activity against rat P2Y6 receptor expressed in 1321N1 astrocytoma cells by calcium mobilization assay.
Assay [5] concerns the target T2, P2X purinoceptor 2 (Rattus norvegicus) (UniProt P49653).
T2 sequence (whole entry): T1 sequence (P49653 whole entry)
As to the kind of experiment: Antagonist activity against rat P2X2 receptor expressed in Xenopus laevis oocyte assessed as potentiation of ATP-induced inward current at 100 nM by two-electrode voltage-clamp electrophysiology.

Assay [6] has as its target P2Y purinoceptor 2 (Homo sapiens, UniProt P41231). As to the kind of experiment: Antagonist activity against human P2Y2 receptor expressed in 1321N1 astrocytoma cells by calcium mobilization assay. The format is functional, cell-based. An outline of the steps: as §1
In assay [7] the target is T3, P2X purinoceptor 4 (Rattus norvegicus, UniProt P51577).
T3 sequence (P51577 whole entry): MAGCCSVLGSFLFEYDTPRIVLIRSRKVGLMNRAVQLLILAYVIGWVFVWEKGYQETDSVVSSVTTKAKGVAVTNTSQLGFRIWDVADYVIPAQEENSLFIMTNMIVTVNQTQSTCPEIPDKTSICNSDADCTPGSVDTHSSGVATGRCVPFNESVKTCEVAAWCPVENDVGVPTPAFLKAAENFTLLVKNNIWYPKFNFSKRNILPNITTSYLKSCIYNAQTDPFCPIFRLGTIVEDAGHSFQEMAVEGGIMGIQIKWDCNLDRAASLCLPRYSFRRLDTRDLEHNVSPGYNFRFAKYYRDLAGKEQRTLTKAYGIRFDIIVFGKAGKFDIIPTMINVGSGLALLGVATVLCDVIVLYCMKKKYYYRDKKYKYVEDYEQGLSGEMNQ
As to the kind of experiment: Antagonist activity against rat P2X4 receptor expressed in Xenopus laevis oocyte assessed as inhibition of ATP-induced inward current by two-electrode voltage-clamp electrophysiology.

Assay [8] has as its target P2Y purinoceptor 12 (Homo sapiens, UniProt Q9H244). The assay can be described thus: Displacement of [3H]PSB0413 from human platelet P2Y12 receptor.
Assay [9] in a line: Selectivity ratio of IC50 for rat P2X2 receptor to IC50 for rat P2X1 receptor.
Assay [10] addresses T4, P2X purinoceptor 7 (Rattus norvegicus, UniProt Q64663).
T4 sequence (Q64663 whole entry): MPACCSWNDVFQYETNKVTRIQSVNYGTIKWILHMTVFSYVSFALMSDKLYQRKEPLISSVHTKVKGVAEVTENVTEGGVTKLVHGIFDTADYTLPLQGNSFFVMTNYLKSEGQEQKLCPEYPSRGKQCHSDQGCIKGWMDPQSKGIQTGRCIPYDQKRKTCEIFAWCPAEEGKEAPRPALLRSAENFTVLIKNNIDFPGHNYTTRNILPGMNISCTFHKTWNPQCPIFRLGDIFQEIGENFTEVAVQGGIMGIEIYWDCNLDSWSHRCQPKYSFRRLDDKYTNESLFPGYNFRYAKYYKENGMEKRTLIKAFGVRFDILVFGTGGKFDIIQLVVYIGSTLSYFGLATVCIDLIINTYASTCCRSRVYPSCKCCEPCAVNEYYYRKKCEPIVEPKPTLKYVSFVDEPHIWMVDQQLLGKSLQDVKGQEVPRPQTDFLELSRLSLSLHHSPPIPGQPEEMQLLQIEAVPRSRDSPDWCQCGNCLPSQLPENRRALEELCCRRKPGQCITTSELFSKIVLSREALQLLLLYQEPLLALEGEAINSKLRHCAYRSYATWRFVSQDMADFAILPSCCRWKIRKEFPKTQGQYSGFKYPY
As to the kind of experiment: Antagonist activity against rat P2X7 receptor expressed in Xenopus laevis oocyte assessed as inhibition of […] inward current by two-electrode voltage-clamp electrophysiology. The assay is classed as functional.

The nature of assay [11]: Selectivity ratio of IC50 for rat P2X2 receptor to IC50 for rat P2X7 receptor.
Assay [12] is described as follows: Selectivity ratio of IC50 for rat P2X2 receptor to IC50 for rat P2X2/3 receptor.
A short description of assay [13]: Selectivity ratio of IC50 for rat P2X2 receptor to IC50 for rat P2X4 receptor.
Assay [14] deals with T5, P2X purinoceptor 3 (Rattus norvegicus, UniProt P49654).
T5 sequence (P49654 whole entry): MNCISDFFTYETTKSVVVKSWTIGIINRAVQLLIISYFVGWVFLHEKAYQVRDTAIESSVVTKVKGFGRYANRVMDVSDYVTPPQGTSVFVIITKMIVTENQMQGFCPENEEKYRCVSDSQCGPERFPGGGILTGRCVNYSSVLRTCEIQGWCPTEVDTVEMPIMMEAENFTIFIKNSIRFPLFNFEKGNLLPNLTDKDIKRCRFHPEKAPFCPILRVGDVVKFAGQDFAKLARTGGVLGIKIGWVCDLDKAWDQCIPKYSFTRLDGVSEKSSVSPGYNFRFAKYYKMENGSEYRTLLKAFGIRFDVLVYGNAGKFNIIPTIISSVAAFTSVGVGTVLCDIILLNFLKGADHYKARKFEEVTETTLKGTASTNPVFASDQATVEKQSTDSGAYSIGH
The assay can be described thus: Antagonist activity against rat P2X3 receptor expressed in Xenopus laevis oocyte assessed as inhibition of alpha, beta-meATP-induced inward current by two-electrode voltage-clamp electrophysiology. The assay is classed as functional.

Assay [15] deals with T6, P2X2/P2X3 receptor (Rattus norvegicus, UniProt P49653+P49654).
T6 sequence (P49653 whole entry): T1 sequence (P49653 whole entry)
T6 sequence (P49654 whole entry): T5 sequence (P49654 whole entry)
The assay can be described thus: Antagonist activity against rat P2X2/3 receptor expressed in Xenopus laevis oocyte assessed as inhibition of alpha, beta-meATP-induced inward current by two-electrode voltage-clamp electrophysiology. The assay is classed as functional. An outline of the steps: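 Heteromer formed by injecting rP2X2 and rP2X3 cRNA at 1:2 (w/w). Agonist 1 μM α,β-meATP, applied repeatedly to keep homomeric P2X3 desensitized. Same steady-state coapplication protocol in Ca-free Mg-ORi. IC50 from a Hill fit to pooled data from 5-7 experiments.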

Assay [16] can be described thus: Selectivity ratio of IC50 for rat P2X2 receptor to IC50 for rat P2X3 receptor.
Assay [17] concerns the target T7, P2X purinoceptor 1 (Rattus norvegicus, UniProt P47824).
T7 sequence (P47824 whole entry): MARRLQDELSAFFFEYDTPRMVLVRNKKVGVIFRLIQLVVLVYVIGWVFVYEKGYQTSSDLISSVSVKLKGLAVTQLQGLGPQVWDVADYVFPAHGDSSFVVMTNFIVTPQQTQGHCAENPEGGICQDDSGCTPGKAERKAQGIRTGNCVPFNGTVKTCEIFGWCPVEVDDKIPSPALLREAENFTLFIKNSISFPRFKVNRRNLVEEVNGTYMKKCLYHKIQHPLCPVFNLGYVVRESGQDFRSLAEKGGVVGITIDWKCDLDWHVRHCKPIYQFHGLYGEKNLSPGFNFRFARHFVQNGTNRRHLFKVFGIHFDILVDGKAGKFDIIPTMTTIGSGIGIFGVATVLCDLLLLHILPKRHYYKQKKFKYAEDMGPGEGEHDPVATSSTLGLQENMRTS
As to the kind of experiment: Antagonist activity against rat P2X1 receptor expressed in Xenopus laevis oocyte assessed as inhibition of alpha, beta-meATP-induced inward current by two-electrode voltage-clamp electrophysiology. The format is functional.

P2Y purinoceptor 4, sequence (P51582 whole entry): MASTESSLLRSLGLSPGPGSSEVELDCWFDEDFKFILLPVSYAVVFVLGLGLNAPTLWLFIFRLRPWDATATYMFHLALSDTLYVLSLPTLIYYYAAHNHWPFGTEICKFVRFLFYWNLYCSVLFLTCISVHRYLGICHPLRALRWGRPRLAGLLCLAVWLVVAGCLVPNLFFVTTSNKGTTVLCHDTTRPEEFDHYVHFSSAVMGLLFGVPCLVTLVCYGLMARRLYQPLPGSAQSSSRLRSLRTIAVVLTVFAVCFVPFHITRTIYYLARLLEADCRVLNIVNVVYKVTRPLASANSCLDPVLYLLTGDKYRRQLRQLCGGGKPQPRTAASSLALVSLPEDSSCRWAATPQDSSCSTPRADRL
P2Y purinoceptor 2, sequence (P41231 whole entry): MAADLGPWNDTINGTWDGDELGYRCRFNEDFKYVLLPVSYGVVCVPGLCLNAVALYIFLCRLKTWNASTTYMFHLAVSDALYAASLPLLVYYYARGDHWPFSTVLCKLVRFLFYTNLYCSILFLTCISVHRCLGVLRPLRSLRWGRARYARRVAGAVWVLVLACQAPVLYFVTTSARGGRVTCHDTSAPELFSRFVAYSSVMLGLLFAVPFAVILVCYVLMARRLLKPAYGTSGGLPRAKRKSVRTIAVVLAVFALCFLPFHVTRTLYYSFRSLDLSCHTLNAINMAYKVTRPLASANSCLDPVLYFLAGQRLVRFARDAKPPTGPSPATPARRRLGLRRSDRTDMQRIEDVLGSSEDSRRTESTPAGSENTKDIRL
P2Y purinoceptor 12, sequence (Q9H244 whole entry): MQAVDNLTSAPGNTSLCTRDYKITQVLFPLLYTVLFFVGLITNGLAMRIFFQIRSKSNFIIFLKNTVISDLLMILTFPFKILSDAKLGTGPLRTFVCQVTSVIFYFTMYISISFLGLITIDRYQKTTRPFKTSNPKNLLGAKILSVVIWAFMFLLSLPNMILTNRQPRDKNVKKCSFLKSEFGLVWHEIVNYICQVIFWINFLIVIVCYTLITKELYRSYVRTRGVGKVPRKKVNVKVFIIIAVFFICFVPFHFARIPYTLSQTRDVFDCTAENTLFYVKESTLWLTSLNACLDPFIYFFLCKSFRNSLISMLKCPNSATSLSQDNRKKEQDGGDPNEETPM

For the compound `Cc1cc(/N=N/c2ccc(S(=O)(=O)O)cc2S(=O)(=O)O)c(COP(=O)(O)O)c(C=O)c1O`, the figures for the half-inhibitory concentration (IC50) in assay [1] and in [2] were 4 µM and 39.8 µM, respectively.

Turning to `Nc1c(S(=O)(=O)O)cc(Nc2cccc(Cc3ccccc3)c2)c2c1C(=O)c1ccccc1C2=O`, the IC50 in [3], in assay [4] and in assay [6] was greater than 10 µM in each case. The potentiation % in [5] is 120%.

As for `Nc1c(S(=O)(=O)O)cc(Nc2ccc(Nc3nc(Cl)nc(Cl)n3)cc2)c2c1C(=O)c1ccccc1C2=O`, the IC50 in assay [3] was 10 µM; in assay [4], 10 µM; in [7], greater than 10 µM; in [1], 0.117 µM; in assay [6] it was 12.1 µM.

As for `COc1cccc(Nc2cc(S(=O)(=O)O)c(N)c3c2C(=O)c2ccccc2C3=O)c1`, the half-maximal inhibitory concentration (IC50) was 10 µM in assay [3]; greater than 10 µM in [4]; greater than 10 µM in assay [7]; 0.623 µM in assay [1]; 10 µM in [6]. This compound yielded a Ki in [8] of 10 µM.

With `Nc1c(S(=O)(=O)O)cc(Nc2ccc(Nc3nc(Cl)nc(Nc4cccc(S(=O)(=O)O)c4)n3)c(S(=O)(=O)O)c2)c2c1C(=O)c1ccccc1C2=O` [RB 2], the IC50 is 4.34 µM in assay [4], 4 µM in [1] and 39.8 µM in assay [2]. In addition, affinity in assay [8] was put at a Ki of 0.68 µM.

Consider `Nc1c(S(=O)(=O)O)cc(Nc2ccc(S(=O)(=O)O)c(Nc3nc(Cl)nc(Cl)n3)c2)c2c1C(=O)c1ccccc1C2=O`, for which the IC50 in [3] is greater than 10 µM; in assay [4] it was greater than 10 µM; in assay [9] it was 0.0062 µM; in assay [10] it was greater than 10 µM; in [7], greater than 10 µM; in assay [11], greater than 0.12 µM. In addition, the IC50 in assay [12] was 0.0132 µM; in [13] it was greater than 0.12 µM; in assay [14] it was 0.494 µM; in assay [15], 1.04 µM; in assay [16] it was 0.0053 µM; in assay [1], 0.079 µM. For the same compound, the IC50 in [6] turned out to be 10 µM; in [17] it was 0.422 µM.

With `Nc1ncnc2c1ncn2[C@@H]1O[C@H](COP(=O)(O)OP(=O)(O)OP(=O)(O)O)[C@H]2OC3(O[C@H]21)C([N+](=O)[O-])=CC(=[N+]([O-])[O-])C=C3[N+](=O)[O-]` (some centres undefined) [TNP-ATP SODIUM], the IC50 in [1] is 4 µM; in assay [2], 39.8 µM.

On to `Nc1c(S(=O)(=O)O)cc(Nc2cc(Nc3nc(Cl)nc(Cl)n3)cc(C(=O)O)c2)c2c1C(=O)c1ccccc1C2=O`, for which the IC50 was 1.45 µM in assay [3]; 2.55 µM in assay [4]; greater than 10 µM in [7]; 0.293 µM in assay [1]; 3.27 µM in [6].

Consider `Cc1cc(C)cc(Nc2cc(S(=O)(=O)O)c(N)c3c2C(=O)c2ccccc2C3=O)c1`, for which the potentiation % in assay [5] was 106%.

On to `Nc1c(S(=O)(=O)O)cc(Nc2ccc(Nc3ccccc3)c(S(=O)(=O)O)c2)c2c1C(=O)c1ccccc1C2=O`, for which the potentiation % in [5] came to 110%.

As for `Nc1c(S(=O)(=O)O)cc(Nc2cccc(Nc3nc(Cl)nc(Cl)n3)c2)c2c1C(=O)c1ccccc1C2=O`, the IC50 in assay [3] was 10 µM; in [4], greater than 10 µM; in [1], 0.086 µM; in assay [6], 24.3 µM.

With `Cc1cccc(Nc2cc(S(=O)(=O)O)c(N)c3c2C(=O)c2ccccc2C3=O)c1`, the half-maximal inhibitory concentration (IC50) in assay [3] was greater than 10 µM; in assay [4], 3.92 µM; in assay [7] it was greater than 10 µM; in assay [1], 0.8 µM; in assay [6], 10 µM. This compound also displayed a Ki in [8] of 10 µM.

Take `COc1nc(Cl)nc(Nc2ccc(Nc3cc(S(=O)(=O)O)c(N)c4c3C(=O)c3ccccc3C4=O)cc2S(=O)(=O)O)n1`: the IC50 in assay [3] is greater than 10 µM; in assay [4] it was greater than 10 µM; in [7], greater than 10 µM; in assay [1] it was 0.582 µM; in [6], 24.2 µM.
